The results in this text go back to ChEMBL document CHEMBL3593177, “Benzimidazole derivatives as potential dual inhibitors for PARP-1 and DHODH” (Bioorg Med Chem, 2015).

pIC50: −log10 of the molar value. A value given as a limit tells only on which side of the number the result lay.

Test [1] concerns the target T1, Dihydroorotate dehydrogenase (quinone), mitochondrial (Homo sapiens, UniProt Q02127). Briefly: Inhibition of DHODH (unknown origin) using L-DHO, DUQ, DCIP as substrate preincubated for 30 mins followed by substrate addition measured after 20 mins by multilabel plate reader analysis.
Test [2] concerns the target Poly [ADP-ribose] polymerase 1 (Homo sapiens, UniProt P09874). Briefly: Inhibition of PARP-1 (unknown origin) assessed as incorporation of biotinylated poly (ADP-ribose) onto histone protein after 60 mins by TACS-Sapphire substarte-based colorimetric analysis.
In test [3] the target is T1, Dihydroorotate dehydrogenase (quinone), mitochondrial. Briefly: Inhibition of DHODH (unknown origin) using L-DHO, DUQ, DCIP as substrate at 10 uM preincubated for 30 mins followed by substrate addition measured after 20 mins by multilabel plate reader analysis relative to control. An outline of the steps:
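Single-concentration screen at 10 µM. DHODH (25 ng) was preincubated with compound for 30 min at room temperature in 50 mM Tris-HCl, 150 mM KCl, 0.8% Triton, pH 8.0, with 1% DMSO final. The reaction was started with a substrate mix of 20 mM L-DHO, 2 mM DUQ and 2 mM DCIP (added-mix concentrations). DCIP reduction was followed as the drop in A610, read from 20 min, every 10 min for 1 h.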

Test [4] has the same target. Briefly: Inhibition of DHODH (unknown origin) using L-DHO, DUQ, DCIP as substrate at 1 uM preincubated for 30 mins followed by substrate addition measured after 20 mins by multilabel plate reader analysis relative to control.
Test [5] shares this target. Put plainly: Inhibition of human DHODH using L-DHO, DUQ, DCIP as substrate preincubated for 30 mins followed by substrate addition measured after 20 mins.

Sequence of Poly [ADP-ribose] polymerase 1 (P09874 whole entry): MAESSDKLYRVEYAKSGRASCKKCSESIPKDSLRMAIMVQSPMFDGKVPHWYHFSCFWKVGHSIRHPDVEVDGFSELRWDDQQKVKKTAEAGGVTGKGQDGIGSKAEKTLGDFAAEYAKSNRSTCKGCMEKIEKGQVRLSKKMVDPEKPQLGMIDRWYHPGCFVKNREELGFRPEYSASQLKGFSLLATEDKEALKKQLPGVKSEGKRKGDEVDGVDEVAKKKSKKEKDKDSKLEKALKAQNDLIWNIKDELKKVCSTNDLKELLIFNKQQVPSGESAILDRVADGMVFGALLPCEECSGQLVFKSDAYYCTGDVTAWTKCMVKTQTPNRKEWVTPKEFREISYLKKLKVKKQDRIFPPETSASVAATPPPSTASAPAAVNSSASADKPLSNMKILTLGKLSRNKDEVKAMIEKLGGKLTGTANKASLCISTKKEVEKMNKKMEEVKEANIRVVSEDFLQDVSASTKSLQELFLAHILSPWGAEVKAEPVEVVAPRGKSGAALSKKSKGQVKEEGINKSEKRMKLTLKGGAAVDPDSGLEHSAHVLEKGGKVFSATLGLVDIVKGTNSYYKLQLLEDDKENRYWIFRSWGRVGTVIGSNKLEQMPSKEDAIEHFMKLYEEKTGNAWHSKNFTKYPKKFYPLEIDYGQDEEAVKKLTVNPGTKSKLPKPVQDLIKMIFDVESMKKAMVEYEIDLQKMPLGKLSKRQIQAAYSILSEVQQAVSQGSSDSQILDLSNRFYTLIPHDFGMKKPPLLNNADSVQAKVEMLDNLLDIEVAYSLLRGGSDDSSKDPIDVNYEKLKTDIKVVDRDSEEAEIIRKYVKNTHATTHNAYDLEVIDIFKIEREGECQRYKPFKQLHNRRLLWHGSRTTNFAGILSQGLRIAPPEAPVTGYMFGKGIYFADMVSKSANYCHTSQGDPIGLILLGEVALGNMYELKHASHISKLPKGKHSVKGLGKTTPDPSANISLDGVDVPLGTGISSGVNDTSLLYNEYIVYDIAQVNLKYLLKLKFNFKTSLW
T1 sequence (Q02127 whole entry): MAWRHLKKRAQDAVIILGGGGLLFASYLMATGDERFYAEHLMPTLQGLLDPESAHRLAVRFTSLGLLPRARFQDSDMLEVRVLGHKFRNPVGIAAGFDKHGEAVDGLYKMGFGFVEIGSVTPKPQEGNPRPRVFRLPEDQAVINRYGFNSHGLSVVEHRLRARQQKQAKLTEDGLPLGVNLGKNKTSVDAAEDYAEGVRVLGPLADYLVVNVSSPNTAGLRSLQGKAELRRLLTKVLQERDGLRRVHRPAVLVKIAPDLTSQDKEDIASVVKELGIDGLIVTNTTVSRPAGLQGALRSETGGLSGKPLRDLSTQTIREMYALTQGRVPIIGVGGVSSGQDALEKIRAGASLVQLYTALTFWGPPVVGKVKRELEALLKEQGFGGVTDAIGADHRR

With `CC(=O)Nc1cccc(-c2ccc(-c3nc4c(C(=O)O)cc(C)cc4[nH]3)cc2)c1`, the negative-log IC50 (pIC50) in test [1] is 5.86. Regarding `CC(=O)Nc1ccccc1COc1ccc(-c2ccc(-c3nc4c(C(=O)O)cc(C)cc4[nH]3)cc2)cc1`, the negative-log IC50 (pIC50) in test [2] was 4.97; in test [1] it was 6.52. Turning to `Cc1cc(C(N)=O)c2nc(-c3ccc(C#N)cc3)[nH]c2c1`, the inhibition in test [3] was less than 15%. Take `NC(=O)c1cc(F)cc2[nH]c(-c3ccc(-c4cccc(NC(=O)C5CC5)c4)cc3F)nc12`: the negative logarithm of the IC50 (pIC50) in test [2] is 5.89. `NC(=O)c1cccc2[nH]c(-c3ccc(C(F)(F)F)cc3)nc12` showed an inhibition in test [3] of less than 15%.

Turning to `CC(=O)Nc1ccc(-c2ccc(-c3nc4c(C(N)=O)cccc4[nH]3)cc2)cn1`, the pIC50 in test [2] is 7.31. For the molecule `CC(=O)Nc1ccccc1-c1ccc(-c2nc3c(C(N)=O)cccc3[nH]2)cc1`, the pIC50 in test [2] was 6.85. In test [1], `CC(=O)Nc1cccc(COc2ccc(-c3ccc(-c4nc5c(C(=O)O)cc(C)cc5[nH]4)cc3)cc2)c1` had a pIC50 of 7.55.

On to `NC(=O)c1cccc2[nH]c(-c3ccc(-c4cncc(C(=O)N5CCCC5)c4)cc3)nc12`, for which the pIC50 in test [2] is 7.54.

On to `COc1cc(-c2ccc(-c3nc4c(C(N)=O)cc(F)cc4[nH]3)c(F)c2)ccc1NC(=O)C1CC1`, for which the pIC50 in test [2] is 6.01. For `CCC(=O)Nc1ccc(-c2ccc(-c3nc4c(C(N)=O)cc(F)cc4[nH]3)cc2)cc1`, the pIC50 in test [2] was 5.76. In test [3], this molecule displayed an inhibition of less than 15%. In test [3], `Cc1cc(C(N)=O)c2nc(-c3ccc(-c4ccc(C(=O)N5CCCC5)cc4)cc3)[nH]c2c1` showed an inhibition of less than 15%. In the case of `CC(=O)Nc1cccc(-c2ccc(-c3nc4c(C(N)=O)cccc4[nH]3)cc2)c1`, the inhibition in test [4] is 45%. Also, the pIC50 in test [2] is 6.34. `NC(=O)c1cccc2[nH]c(-c3ccc(-c4cncc(CN5CCCC5)c4)cc3)nc12`: the negative-log IC50 (pIC50) in test [2] was 7.21. Still for that read-out and setting: with `NC(=O)c1cccc2[nH]c(-c3ccc(-c4ccc(N)nc4)cc3)nc12` the figure was 7.49.

Turning to `CC(=O)Nc1ccc(COc2ccc(-c3ccc(-c4nc5c(C(=O)O)cc(C)cc5[nH]4)cc3)cc2)cc1`, the negative-log IC50 (pIC50) in test [1] was 7.89. `COc1ccc(-c2nc3c(C(N)=O)cccc3[nH]2)cc1`: in test [3], the inhibition is less than 15%. Turning to `NC(=O)c1cccc2[nH]c(-c3ccc(-c4ccc(C(=O)N5CCCC5)nc4)cc3)nc12`, the negative logarithm of the IC50 (pIC50) in test [2] is 7.92. Besides, the inhibition in test [3] is less than 15%. Molecule `O=C(O)c1cccc2[nH]c(-c3ccc(-c4ccccc4)cc3)nc12` had a negative logarithm of the IC50 (pIC50) in test [5] of 6.12. Turning to `COc1cc(-c2ccc(-c3nc4c(C(N)=O)cc(F)cc4[nH]3)cc2)ccc1NC(=O)C1CC1`, the negative logarithm of the IC50 (pIC50) in test [2] is 5.22. The same molecule had an inhibition in test [3] of less than 15%.

Turning to `NC(=O)c1cccc2[nH]c(-c3ccc(-c4ccccc4)cc3)nc12`, the values for the pIC50 in test [2] and in test [1] were 6.15 and 5.01, respectively. With `NC(=O)c1cccc2[nH]c(-c3ccc(-c4ccc(OCCCN5CCCCC5)cc4)cc3)nc12`, the negative-log IC50 (pIC50) in test [2] is 5.64. The same molecule gave an inhibition in test [3] of less than 15%. As to `NC(=O)c1cc(F)cc2[nH]c(-c3ccc(-c4ccc(NC(=O)C5CC5)cc4F)cc3F)nc12`, the negative logarithm of the IC50 (pIC50) in test [2] was 7.08.

Molecule `Cc1cc(C(N)=O)c2nc(-c3ccc(-c4ccccc4)cc3)[nH]c2c1` had a pIC50 in test [1] of 5.11. Molecule `CC(=O)Nc1ccc(-c2ccc(-c3nc4c(C(=O)O)cc(C)cc4[nH]3)cc2)cc1` showed a negative-log IC50 (pIC50) in test [1] of 6.68. `Cc1cc(C(N)=O)c2nc(-c3ccc(C(F)(F)F)cc3)[nH]c2c1` had an inhibition in test [3] of less than 15%. Regarding `NC(=O)c1cccc2[nH]c(-c3ccc(-c4ccc(OCCN5CCCCC5)cc4)cc3)nc12`, the pIC50 in test [2] is 6.14. Take `COc1ccc(-c2nc3c(C(N)=O)cc(C)cc3[nH]2)cc1`: in test [3], the inhibition is less than 15%.

In the case of `NC(=O)c1cccc2[nH]c(-c3ccc(-c4ccc(C(=O)N5CCCC5)cc4)cc3)nc12`, the negative logarithm of the IC50 (pIC50) in test [2] is 6.51.

What is called pIC50 is the IC50 on a negative log10 scale, so that one unit is a factor of ten. As usually defined, the inhibition is the change of the read-out against control, counted positive when it falls. Low values mean little suppression, high ones strong suppression.
